High-throughput results deposited in PubChem BioAssay by several laboratories.
A selection: hits, their analogues and other compounds. The true share with any hit is near 2.2%.
bCat KO growth = primary screen for growth suppressors in beta-catenin knockout HCT116 cells (colon tumor, human). viability, % at 10 µM. 1.5% of 140,000 active. AID 818, 2007. HCT116 beta-catenin knockout viability, CellTiter-Glo, 60 h; hits give low values;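 active means viability at or under a set limit, the compound median less 4 SD, cut at about 6% in these data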;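 further: 0% = Hyamine 1622 control at 20 µM and 100% = untreated cell control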
PTEN del growth = growth suppression of PTEN-null HCT116, primary screen, cell-based, CellTiter-Glo; 1.2% of 140,000 active; HCT116 PTEN-null viability, 60 h; hits give low values; AID 827, 2007; viability, % at 10 µM;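 active means viability at or below a set limit, 4 SD under the median of all tested compounds, cut at about 3.7% in these data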;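 further: PTEN knockout HCT116 line with beta catenin targeted HCT116 as companion control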
Dynein transport = inhibitors of GR-EGFP nuclear translocation, primary screen, dynein cargo transport inhibitor project, imaging, high-content, 3617.4 mouse cells | 0.47% of 220,000 active | AID 1381, 2008 | z-score, hits read low | test concentration mostly 20 µM; stimulated with dexamethasone, 1 µM; hits give low values;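 active means plate z-score of nuclear minus cytoplasmic receptor signal below a set negative limit, without overly bright fluorescence or cell loss, cut at about -3.5 in these data, passing the limit was not always enough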;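 further: z-score of nuclear minus cytoplasmic ring GR-EGFP intensity difference per well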
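Buffer or medium: Induction medium lacking tetracycline, stripped serum | Also added: Dexamethasone agonist, 1.0 µM final, for 30 min | Timing: 48 h induction, 1 h compound, 30 min dex at 37 °C | Detection: Formaldehyde fixation, Hoechst nuclear stain, 10x automated fluorescence imaging | Measure: Nuclear versus cytoplasmic GR-EGFP signal, averaged per well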
Autophagy mod = autophagy modulators in MEF cells, primary screen, imaging, high-content, MEF GFP-LC3 | 0.98% of 190,000 active | MEF GFP-LC3 puncta imaging; test concentration mostly 10 µM | calls only at 10 µM (by protocol);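 active means percentage of spot-positive cells more than 3 SD above its plate mean, without a fluorescence outlier flag or 80% toxicity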;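 further: spot-positive cell cutoff set from DMSO-treated cells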
SDO1 yeast rescue = growth rescue of sdo1-depleted yeast, primary screen, S. cerevisiae, bone marrow failure model; S. cerevisiae sdo1-depleted JHY4D growth rescue, OD600 30 h; hits give high values; pdr5 snq2 efflux-pump mutant strain; z-score at 10 µM; 0.21% of 140,000 active;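 active means z-score above 3 at both the 24 hr and the 30 hr optical density reads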;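 further: z-score against mean and SD of all compound wells on the same plate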
* = called active by the depositor; i = inactive; . = not tested or not shown; + = active, no number; [ ] = dose if it differs, or a comment.

SMILES	bCat KO growth	PTEN del growth	Dynein transport	Autophagy mod	SDO1 yeast rescue
CN(C)CCNC(=O)c1cccn(Cc2cccc(C(F)(F)F)c2)c1=O	.	.	-0.61	+	.
NC(=O)c1cn(C2OC(CO)C(O)C2O)c2ncnc(N)c12 (stereo not drawn)	2.7*	3.0*	0.5	i	1.2
C[C@H]1CCC[C@@H](O)CCC/C=C/c2cc(O)cc(O)c2C(=O)O1	47	43	-1.2	i	0.16
Cc1ccc(-c2nc(N(C)C3CCN(C)CC3)c3ccccc3n2)cc1	1.4*	1.4*	3.5	i	0.06
Cc1nc2c(=O)n(C)c(=O)nc-2n(C)n1	1.5*	1.5*	-0.74	i	-1.7
CN=C(SCc1ccccc1)c1c(O)n(C)c(=O)n(C)c1=O	.	.	-0.15	i	.
C=C1C(=O)O[C@@H]2C[C@@H](C)[C@@H]3C4OC4C(=O)[C@@]3(C)[C@@H](O)[C@H]12 (stereo partly drawn)	.	.	-3.8*	.	.
O=C1NC(=O)C2(Cc3ccccc3N3CCCC32)C(=O)N1 (stereo not drawn)	103	112	0.71	i	0.53
Cc1ccc2c(c1)C1CN(C)CCC1N2C(=O)c1cn(-c2ccccc2)nc1-c1ccccc1 (stereo not drawn)	.	.	0.11	+	.
COC(=O)C1CN(C#N)N(c2ccc(Cl)cc2)C12c1ccccc1-c1ccccc12 (stereo not drawn)	1.2*	1.0*	-3.9	i	-2.1
CN1CCN(c2ccc(S(C)(=O)=O)cc2[N+](=O)[O-])CC1	99	101	0.27	i	0.87
CC1=C(C(=O)O)N2C(=O)[C@@H](NC(=O)CCCC(=O)O)[C@H]2SC1	.	.	-0.28	i	.
O=C(c1ccccc1)C(CN1CCCC1)c1ccccc1 (stereo not drawn)	1.8*	1.5*	-1.5	i	-1.6
CC1CCC/C=C/C2CC(O)CC2C(O)/C=C/C(=O)O1 (stereo not drawn)	2.8*	8	0.33	i	-0.34
O=P(CCl)(Nc1ccccc1)C(Cl)(Cl)Cl (stereo not drawn)	.	.	0.76	i	.
Cn1cc(NC(=O)CCl)cn1	.	.	-0.64	i	.
C=C1C(=O)O[C@H]2[C@H]1[C@H](OC(=O)CC(=O)O[C@@H]1C[C@@H](C)[C@@H]3C=CC(=O)[C@@]3(C)[C@H]3OC(=O)C(=C)[C@H]13)C[C@@H](C)[C@H]1C=CC(=O)[C@]12C	.	.	-3.3	.	.
N#CCP(=S)(c1ccccc1)c1ccccc1	86	98	-0.18	i	-0.2
CCN(CC)c1ccc(N=Cc2c(O)n(CCc3ccc(OC)c(OC)c3)c(=O)[nH]c2=O)cc1	2.7*	15	3.1	i	-1.4
COc1ccccc1[As](=O)(O)CC(O)COc1ccc(Cl)cc1Cl (stereo not drawn)	.	.	-0.91	.	.
CN(C)c1ccc(/C=C/[N+](=O)[O-])cc1	2.7*	3.5*	-0.62	i	-2
O=c1[nH]c2ccccc2n1C1CCN(CCCC(c2ccc(F)cc2)c2ccc(F)cc2)CC1	1.4*	1.1*	0.14	i	-1.7
CN1CCN(c2c(N)c(=O)oc3ccccc23)CC1	103	104	1.7	i	0.04
CC1(C)C(c2ccccc2)=NC(c2cccnc2)N1O (stereo not drawn)	102	93	-0.8	i	0.98
Cc1cc2ccccc2c(=O)n1CC(=O)NCC(=O)N1CCC2(CC1)OCCO2	.	.	0.011	+	.
SMILES	bCat KO growth	PTEN del growth	Dynein transport	Autophagy mod	SDO1 yeast rescue
O=C(NC1CN2CCC1CC2)c1cc(Cl)c([N+](=O)[O-])c2nc[nH]c12 (stereo not drawn)	0.8*	0.6*	-0.15	i	1.1
O=c1[nH]c(=O)n(C2CCCCC2)c(O)c1C1NCCc2ccccc21 (stereo not drawn)	97	102	-1.2	i	0.45
COc1ccc2nc3oc(C(=O)N4CCC5(CC4)OCCO5)cc3cc2c1	.	.	1.1	i	.
O=C1C(=O)c2ccccc2-c2ccccc21	1.7*	2.2*	-2.1	i	-2.9
CCCCCCCSc1cc(OC)c(CCN(C)C)cc1OC	1.2*	1.3*	-1.9	i	-2.7
COc1cc(CN2CCN(c3cc(C)ccc3C)CC2)ccc1O	55	64	-0.23	+	-0.18
O=C(N/N=C/c1c(O)n(CCC2=CCCCC2)c(=O)[nH]c1=O)c1ccccc1	51	63	0.17	i	1
COc1ccccc1OCC(=O)Nc1ccc(Cl)cc1C(=O)c1ccccc1	79	79	2.2	i	-1.3
Cc1cccc(NC(=S)N2CC3CC(C2)c2cccc(=O)n2C3)c1C (stereo not drawn)	97	105	0.71	i	0.6
C[C@H]1CCC/C=C/C2C[C@H](O)CC2[C@H](O)/C=C/C(=O)O1 (stereo partly drawn)	8	10	0.44	+	-0.69
COc1ccc(C2NCc3ccc4c(c3-n3cccc32)OCO4)cc1O (stereo not drawn)	12	17	-0.56	+	0.37
COc1ccc(-c2nc3ccccc3c(=O)n2-c2ccc(OC)cc2)cc1	.	.	-1.2	i	.
Nc1c2c(nc3sc4c(c13)CCCC4)CCCC2	.	.	-0.95	i	.
C=CCn1c(O)c(C(CC)=Nc2ccccc2NC(C)=O)c(=O)[nH]c1=O	83	91	-0.37	i	0.08
CN(C)c1ccc(C(=O)c2ccc(N(C)C)cc2)cc1	19	24	-0.38	i	-0.51
CCn1nc(-c2ccccc2)nc2c(=O)n(C)c(=O)nc1-2	0.7*	1.4*	-2.2	i	-2.3
Cc1cc(N2CCOCC2)ccc1/C=C1\C(=O)NC(=O)N(c2ccccc2)C1=O	.	.	-0.57	i	.
CCN1C(=O)/C(=C\c2ccc([N+](=O)[O-])s2)C(=O)NC1=S	.	.	-4.7*	i	.
C(=NC12CN3CN(CN(C3)C1)C2)c1cccnc1	94	99	-0.53	i	-0.87
C=C1C(=O)O[C@@H]2C[C@@H](C)[C@@H]3C=CC(=O)[C@@]3(C)[C@@H](OC(=O)CC(=O)O[C@H]3[C@@H]4C(=C)C(=O)O[C@@H]4C[C@@H](C)[C@@H]4C=CC(=O)[C@]43C)[C@H]12	.	.	-4*	.	.
O=C(Cn1c(=O)n(CC2CS2)c2ccccc21)N1CCCCCC1 (stereo not drawn)	.	.	0.87	i	.
Nc1c2c(nc3sc4c(c13)CCCC4)CCCCC2	4.1*	7	0.76	i	-0.47
O=C(CN1CCCCC1)c1ccc(F)cc1	.	.	-0.18	.	.
Cc1nn(Cc2ccccc2)c(Cl)c1C(=O)NC1CCCc2ccccc21 (stereo not drawn)	83	76	0.082	+	-0.25
CN1/C(=C\C=C\C2=[N+](C)c3ccc4ccccc4c3C2(C)C)C(C)(C)c2ccccc21	0.4*	0.1*	-1.6	+	-1.2
